# Activity calls are given as the source filed them. The rule behind the calls is not given here.
# Legend:
# Peritoneal macrophage = assay: Cytotoxicity against ICR mouse peritoneal macrophages assessed as reduction in cell viability at 10 uM measured after 24 hrs by MTT assay; type: cell-based
# Method in brief: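 Peritoneal macrophages from ICR mice, 2.0×10^4 cells/well in DMEM with 10% FBS. Cells exposed to compound for 24 h, then MTT (5 mg/ml in 0.9% NaCl) added for 4 h at 37 °C in 5% CO2. Absorbance read at 490 nm; final DMSO 0.1%.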
# [1] = molecular target: T1, Toll-like receptor 4/Ly96 (Mus musculus, UniProt Q9JHF9+Q9QUK6); assay: Inhibition of MD2-TLR4 protein-protein interaction in ICR mouse peritoneal macrophages assessed as reduction in LPS-induced TNFalpha production preincubated for 2 hrs followed by LPS-stimulation and measured after 22 hrs by ELISA
# T1 sequence (Q9QUK6 whole entry): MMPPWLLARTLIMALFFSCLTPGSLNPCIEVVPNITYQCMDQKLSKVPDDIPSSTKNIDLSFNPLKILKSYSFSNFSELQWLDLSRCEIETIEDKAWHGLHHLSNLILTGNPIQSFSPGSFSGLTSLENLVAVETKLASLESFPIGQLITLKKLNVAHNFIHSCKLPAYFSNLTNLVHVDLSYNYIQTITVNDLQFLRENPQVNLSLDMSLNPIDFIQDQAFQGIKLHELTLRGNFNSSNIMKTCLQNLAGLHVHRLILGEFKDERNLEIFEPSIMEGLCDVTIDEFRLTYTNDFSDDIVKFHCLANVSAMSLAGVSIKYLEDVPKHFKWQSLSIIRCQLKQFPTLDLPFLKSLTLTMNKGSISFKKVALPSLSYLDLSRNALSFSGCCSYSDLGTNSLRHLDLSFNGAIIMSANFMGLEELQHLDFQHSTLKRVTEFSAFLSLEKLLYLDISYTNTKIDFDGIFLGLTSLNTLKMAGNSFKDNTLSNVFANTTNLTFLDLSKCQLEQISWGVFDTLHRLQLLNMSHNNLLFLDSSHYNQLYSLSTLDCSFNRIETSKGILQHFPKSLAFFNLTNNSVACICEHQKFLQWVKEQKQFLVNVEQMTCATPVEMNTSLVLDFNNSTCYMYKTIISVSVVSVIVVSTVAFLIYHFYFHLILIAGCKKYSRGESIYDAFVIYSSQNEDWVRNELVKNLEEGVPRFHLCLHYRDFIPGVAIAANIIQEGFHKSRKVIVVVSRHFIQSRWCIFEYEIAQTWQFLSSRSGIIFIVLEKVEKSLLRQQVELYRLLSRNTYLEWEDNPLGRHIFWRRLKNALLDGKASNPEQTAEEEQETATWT
# T1 sequence (Q9JHF9 whole entry): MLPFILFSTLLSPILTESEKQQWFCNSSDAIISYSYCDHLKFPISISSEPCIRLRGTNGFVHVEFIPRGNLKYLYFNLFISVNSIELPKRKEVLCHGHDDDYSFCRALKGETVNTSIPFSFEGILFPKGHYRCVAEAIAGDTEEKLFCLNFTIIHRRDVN
# [2] = molecular target: T1, Toll-like receptor 4/Ly96; assay: Inhibition of MD2-TLR4 protein-protein interaction in ICR mouse peritoneal macrophages assessed as reduction in LPS-induced IL-6 production preincubated for 2 hrs followed by LPS-stimulation and measured after 22 hrs by ELISA
# Mus musculus [3] = assay: Antiinflammatory activity in LPS-induced C57BL/6 mouse model of acute lung injury assessed as reduction in F4/80 positive macrophage at 10 mg/kg, iv pretreated for 15 mins followed by LPS stimulation and measured after 6 hrs by ABC/hematoxylin staining-based immunohistochemistry analysis; type: functional, organism-based
# Method in brief: (§1)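 Male C57BL/6 mice (18−22 g; n=8 per group). Compound in 0.1% CMC-Na given by tail vein injection 15 min before intraperitoneal LPS (20 mg/kg); controls received saline. Mice were sacrificed 6 h after LPS, and serum and lung tissue were collected.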
# Mus musculus [4] = assay: Antiinflammatory activity in LPS-induced C57BL/6 mouse model of acute lung injury assessed as reduction in lung injury score at 10 mg/kg, iv pretreated for 15 mins followed by LPS stimulation and measured after 6 hrs; type: functional, organism-based; method in brief: as §1
SMILES,Activity (Peritoneal macrophage),also measured
CC(=O)Nc1ccc2[nH]nc(-c3ccc4c(ccn4CCO)c3)c2c1,Non-Toxic,–
COc1cc(OC)cc(C(=O)Nc2ccc3[nH]nc(-c4ccc5c(ccn5CCO)c4)c3c2)c1,Non-Toxic,–
O=C(Nc1ccc2[nH]nc(-c3ccc4c(ccn4CCO)c3)c2c1)c1ccc(F)cc1,Non-Toxic,–
O=[N+]([O-])c1ccc2[nH]nc(-c3ccc4c(ccn4CCO)c3)c2c1,Non-Toxic,IC50 [1]: 6.99 µM; IC50 [2]: 0.84 µM
Cc1cccc(C(=O)Nc2ccc3[nH]nc(-c4ccc5c(ccn5CCO)c4)c3c2)n1,Non-Toxic,–
O=C(Nc1ccc2[nH]nc(-c3ccc4c(ccn4CCO)c3)c2c1)c1ccccn1,Non-Toxic,–
O=C(Nc1ccc2c(c1)c(-c1ccc3[nH]ccc3c1)nn2Cc1ccccc1)c1c(Cl)cccc1Cl,Non-Toxic,–
CCCn1c(-c2c[nH]c3ncccc23)nc2ccc(N3CCN(C)CC3)nc21,–,Activity (Mus musculus [3]): Active; Activity (Mus musculus [4]): Active
O=C(Nc1ccc2[nH]nc(-c3ccc4c(ccn4CCO)c3)c2c1)c1ccc(Cl)cc1,Non-Toxic,–
O=C(Nc1ccc2[nH]nc(-c3ccc4c(ccn4CCO)c3)c2c1)c1cccc(Cl)c1,Non-Toxic,–
O=C(/C=C/c1ccccc1)Nc1ccc2[nH]nc(-c3ccc4c(ccn4CCO)c3)c2c1,Non-Toxic,–
O=C(Nc1ccc2[nH]nc(-c3ccc4c(ccn4CCO)c3)c2c1)c1c(Cl)cccc1Cl,Non-Toxic,IC50 [1]: 6.31 µM; IC50 [2]: 0.73 µM
Cc1cccc(C(=O)Nc2ccc3[nH]nc(-c4ccc5c(ccn5CCO)c4)c3c2)c1,Non-Toxic,–
Nc1ccc2[nH]nc(-c3ccc4c(ccn4CCO)c3)c2c1,Non-Toxic,–
CCC(=O)Nc1ccc2[nH]nc(-c3ccc4c(ccn4CCO)c3)c2c1,Non-Toxic,–
O=C(CCCl)Nc1ccc2[nH]nc(-c3ccc4c(ccn4CCO)c3)c2c1,Non-Toxic,IC50 [1]: 3.47 µM; IC50 [2]: 4.57 µM

# From ChEMBL document CHEMBL4304739, “Discovery of 3-(Indol-5-yl)-indazole Derivatives as Novel Myeloid Differentiation Protein 2/Toll-like Receptor 4 Antagonists for Treatment of Acute Lung Injury” (J Med Chem, 2019)
